For 1 compound, conc. for maximal amylase release results are on record in ChEMBL document CHEMBL1123803, “Synthesis and biological activities of pseudopeptide analogues of the C-terminal heptapeptide of cholecystokinin. On the importance of the peptide bonds” (J Med Chem, 1987).

The assay is filed under the species Rattus norvegicus. Description: Activity on Amylase release from rat pancreatic acini was determined. In kind it is functional. The method in brief: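 Dispersed rat pancreatic acini (about 1 mg protein/mL) in Hepes pH 7.4 standard incubation solution with 1% BSA, 1 mM calcium, 5 mM theophylline, gassed 95% O2/5% CO2; incubated 30 min at 37 °C across a concentration range. Amylase measured with Phadebas reagent; release = with minus without secretagogue, as percent of maximal CCK-8 stimulation. Duplicates, means of at least three experiments.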

On to `CCCC[C@H](NC(=O)[C@H](Cc1ccc(OS(=O)(=O)O)cc1)NC(=O)[C@H](CC(=O)O)NC(=O)OC(C)(C)C)C(=O)NCC(=O)N[C@@H](Cc1c[nH]c2ccccc12)C(=O)N[C@@H](CCCC)C(=O)N[C@@H](CC(=O)O)C(=O)N[C@@H](Cc1ccccc1)C(N)=O`, for which the conc. for maximal amylase release stood at 300 pM.
